From PubChem
Diaphorase inh: counter-screen for diaphorase-based assays: diaphorase inhibitors and chemical oxidizers | diaphorase resazurin-to-resorufin fluorescence, NADH, 16 min; bacterial (C. kluyveri) enzyme, not human | inhibition, % at 20 µM | 0.69% of 190,000 active;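 active = primary screen inhibition at 20 µM above a set limit, cut at about 50% in these data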
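System: Diaphorase enzyme from Clostridium kluyveri | Amount: Enzyme working solution with 0.14 U/mL diaphorase | Benchmarks: No-NADH positive control and DMSO neutral control | Signal: Fluorescence of resorufin formed from resazurin, Ex 544/Em 590 nm | Schedule: 16-min room-temperature incubation before reading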
PfGluPho inh: PfG6PD (Plasmodium falciparum) enzyme inhibition; PfGluPho enzyme, NADPH resazurin-diaphorase fluorescence; inhibition, % at 20 µM; 0.78% of 350,000 active;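 active = inhibition reaching at least a set limit at 20 µM in the primary screen, cut at about 59% in these data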
G6PDH counter: inhibits Leuconostoc G6PDH, flagging false hits in G6PDH-based assays. Purified L. mesenteroides G6PDH, diaphorase/resazurin coupled fluorescence, 45 min. inhibition, % at 5 µM. 0.12% of 200,000 active; in the data active = inhibition above about 50%
HKDC1 inh: inhibitors of human hexokinase HKDC1. AID 493160. 0.16% of 340,000 active. inhibition, % at 20 µM. recombinant HKDC1, G6PDH/diaphorase resazurin coupled fluorescence. Q2TB90;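 active = inhibition above about 35% when tested at 20 µM, limit read from the data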
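Assay system – recombinant HKDC1 (HK5) hexokinase enzyme, produced in-house · Input – HKDC1 at 5 µg/mL · Reagent – glucose plus 1 mM ATP as hexokinase substrates · Timing – 90 min reaction incubation at room temperature, dark · Measured by – G6PDH/diaphorase-coupled fluorescence, 1 mM NADP, 100 µM resazurin, 525/613 nm · Benchmarks – DMSO-enzyme wells negative, buffer-substituted wells positive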
Large screens that a line does not name were inactive. Only some compounds are listed: those with a hit (about 1.2% of all), similar ones and a draw of the others.

COc1cccc(OCCNc2ccc([N+](=O)[O-])cn2)c1	none (no result: Diaphorase inh, G6PDH counter)
Cc1cccc2cc3c(N)c(C#N)sc3nc12	none
Fc1ccc(NC(=S)Nc2ccc3nccnc3c2)cc1	Diaphorase inh 64.4
CCCCn1nc(C(=O)Nc2ccc(-n3cnnn3)cc2)c2ccccc2c1=O	none (no result: Diaphorase inh, G6PDH counter)
CN(C)c1ccc(/C=N/n2c(-c3cccnc3)n[nH]c2=S)cc1	Diaphorase inh 72.1
Cc1cc2cc(C)c3nnc(SCC(=O)N4CCN(C(=O)c5ccco5)CC4)n3c2cc1C	none (no result: Diaphorase inh, G6PDH counter)
N#Cc1c(-c2ccc(F)cc2)c(-c2ccc(F)cc2)nn(CCO)c1=O	none (no result: Diaphorase inh, G6PDH counter)
O=c1cnc2ccccc2n1Cc1ccccc1C(F)(F)F	none (no result: Diaphorase inh, G6PDH counter)
C[C@H](CO)N1C[C@H](C)[C@@H](CN(C)S(=O)(=O)c2cn(C)cn2)Oc2ccc(NC(=O)Cn3cnnn3)cc2C1=O	none (no result: Diaphorase inh, G6PDH counter)
CC(Sc1nnc(NC2CC2)s1)C(=O)Nc1ccc(N2CCOCC2)cc1 (centres undefined)	none (no result: Diaphorase inh, G6PDH counter)
Cc1cc(C)c2c(=O)n(CC(=O)N3CCC(Cc4ccccc4)CC3)sc2n1	none (no result: PfGluPho inh, HKDC1 inh)
COc1ccccc1NC(=O)c1cc(C)nc2ccccc12	Diaphorase inh 63.0
COC(=O)N/N=C\c1c(C)[nH]n(-c2ccccc2)c1=O	none
O=C(Nc1ccc2nc(-c3ccccn3)c(-c3ccccn3)nc2c1)N1CCOCC1	Diaphorase inh 58.0
COc1ccc2o/c(=N/NC(=O)c3cccs3)c(C(N)=O)cc2c1	none
CC[n+]1ccc(/C=C2\Sc3ccccc3N2CCCS(=O)(=O)[O-])c2ccccc21	none
O=C1CCN2C=Nc3cccc4ccc1c2c34	Diaphorase inh 76.6
CCCN1CCCc2cc(CN)ccc21	PfGluPho inh 66, G6PDH counter 54
Cc1ccc(-n2c(=S)[nH]c3c(oc4ccccc43)c2=O)cc1C	Diaphorase inh 62
CCn1c2ccccc2c2nc3cc(C(=O)O)ccc3nc21	Diaphorase inh 60
CC(=O)c1cc2c(cc1NC(=O)CN(C)S(=O)(=O)c1cccs1)OCO2	none (no result: Diaphorase inh, G6PDH counter)
CC(=O)OCCCNc1cc(SCc2ccco2)c2nonc2c1[N+](=O)[O-]	Diaphorase inh 87
COc1ccccc1/C=C/C=N/n1c(-c2cc(C)[nH]n2)n[nH]c1=S	Diaphorase inh 50.2
Cc1ccc(-c2nc3c(c(=O)c4ccccc4n3C)c(=O)n2-c2ccccc2)cc1	Diaphorase inh 53
O=C(CN1C(=O)NC2(CCCCCC2)C1=O)Nc1ccc(OC(F)(F)F)cc1	none (no result: Diaphorase inh, G6PDH counter, HKDC1 inh)
O=[N+]([O-])c1ccccc1-c1ccc(C(=S)N2CCCC2)o1	Diaphorase inh 53
CCCCn1c(N)c(C(=S)NC(=O)CC(C)(C)C)c(=O)n(C)c1=O	Diaphorase inh 61.7
O=C1c2cc(CO)cc(O)c2C(=O)c2c(O[C@@H]3OC(CO)[C@@H](O)[C@@H](O)[C@@H]3O)cccc21 (some centres undefined)	none (no result: Diaphorase inh, G6PDH counter)
O=[N+]([O-])c1c(NCCO)cc(N2CCCCC2)c2nonc12	Diaphorase inh 52
Cc1[nH]n(-c2ccccc2)c(=O)c1/C=N/NC(=O)COc1ccccc1[N+](=O)[O-]	Diaphorase inh 52.9
Nc1ccc(C(=O)OCC(=O)N2c3ccccc3Sc3ccccc32)cc1[N+](=O)[O-]	none
COc1ccc(NC(=O)c2ccc3c(c2)N(C)CCS3)cc1	none (no result: Diaphorase inh, G6PDH counter)
Cc1ccc(CN2CCC[C@]3(N[C@H](c4ccc(C(F)(F)F)cc4)[C@@H]4C(=O)N(Cc5ccccc5)C(=O)[C@@H]43)C2=O)cc1	none (no result: Diaphorase inh, G6PDH counter, HKDC1 inh)
CN(C)CCN(Cc1cc2cc3c(cc2[nH]c1=O)OCCO3)C(=S)NCC1CCCO1 (centres undefined)	Diaphorase inh 50
O=C(c1ccccc1)c1coc2c1C(=O)c1ccccc1C2=O	G6PDH counter 53
COc1ccc2[nH]c(=O)c(C(c3nnnn3CC3CCCO3)N3CCc4ccccc4C3)cc2c1 (centres undefined)	Diaphorase inh 52
CC1CCCC(C)N1C(=O)COC(=O)c1cc(F)c(F)cc1Cl (centres undefined)	none (no result: Diaphorase inh, G6PDH counter)
CCOc1cc2c3c(c1)C(C)=CC(C)(C)N3C(=O)C2=O	none
Cc1ccc(C(=O)O)cc1-c1ccc(/C=C2\SC(=O)N(CC(=O)Nc3ccccc3)C2=O)o1	Diaphorase inh 57
CCOC(=O)C1=C(O)c2ccccc2C(=O)/C1=C\c1ccc(C)cc1	PfGluPho inh 96, G6PDH counter 51, HKDC1 inh 67
Cn1c(Cc2ccccc2)nnc1SCc1cc(=O)n2ccsc2n1	none
CCn1c(=O)c(-[n+]2ccccc2)c(O)c2ccccc21	Diaphorase inh 53
CN1C(=O)C2(Nc3ccccc3-c3nc4ccccc4n32)c2ccccc21 (centres undefined)	Diaphorase inh 84
CCN(CC(=O)Nc1ccc(Br)cc1)CC(=O)Nc1cc(C)on1	none (no result: Diaphorase inh, G6PDH counter)
C=Cc1cnc([N+](=O)[O-])n1C	none (no result: Diaphorase inh, G6PDH counter, HKDC1 inh)
Cc1ccc(C)c(S(=O)(=O)Nc2ccc(C(N)=O)cc2)c1	Diaphorase inh 57
CCC(OC(=O)c1ccco1)C(=O)NCc1ccc2c(c1)OCO2 (centres undefined)	none (no result: Diaphorase inh, G6PDH counter)
Cc1ccc2c(c1)N(CC(=O)NC1CCCC1)C(=O)c1cccnc1O2	none (no result: Diaphorase inh, G6PDH counter)
COc1ccc(/C=C/C(=O)NC(=S)NNC(=O)c2cccnc2)cc1	Diaphorase inh 75
O=C1C(=O)N(c2ccccc2)C(c2ccccc2[N+](=O)[O-])/C1=C(\O)c1ccccc1 (centres undefined)	Diaphorase inh 51.3
Brc1c(NC2=NCCN2)ccc2nccnc12	Diaphorase inh 59.0 (no result: PfGluPho inh, HKDC1 inh)
O=C(Cc1ccc(Cl)cc1Cl)Nc1cccc(S(=O)(=O)Nc2ccccc2F)c1	PfGluPho inh 70.3
CC(=O)Nc1ccc(S(=O)(=O)NCCC(=O)N2CCN(C(c3ccccc3)c3ccccc3)CC2)cc1	none (no result: Diaphorase inh, G6PDH counter)
COc1cc(OC)c(C2NC(=O)CCC2[N+](=O)[O-])cc1OC (centres undefined)	none (no result: Diaphorase inh, G6PDH counter)
CN(Cc1nc(-c2cccs2)no1)CC1(N2CCOCC2)CCCCC1	Diaphorase inh 74
CC1(C)C(=O)Nc2ccccc2N1C(=O)COC(=O)c1cccnc1	none (no result: Diaphorase inh, G6PDH counter)
O=c1c2ccccc2oc2c1oc1ccccc12	none (no result: Diaphorase inh, G6PDH counter)
O=C(CN1CC(=O)Oc2ccccc21)OCC(=O)c1ccc(F)cc1	Diaphorase inh 51
COc1ccc(-c2csc(NC(=O)c3ccccc3NS(=O)(=O)c3ccc(F)c(F)c3)n2)cc1	Diaphorase inh 53
Cc1nc2c(C(=O)NCCc3ccccc3Cl)c[nH]n2c(=O)c1Cl	Diaphorase inh 64.8
CCN(CC)Cc1c(C(=O)N/N=C(\C)c2ccncc2)nnn1-c1nonc1N	none (no result: Diaphorase inh, G6PDH counter)
COCCNC(=O)c1cccc(OC2CCN(Cc3ccccc3C)CC2)c1	none (no result: Diaphorase inh, G6PDH counter)
CCCn1c(N)c(C(=O)CSc2ncn[nH]2)c(=O)n(C)c1=O	none (no result: Diaphorase inh, G6PDH counter)
O=C(CSc1nnc(SCc2ccccc2)s1)N/N=C/c1c[nH]c2ccccc12	none
O=C(CCNC(=O)c1ccccc1Cl)Nc1ccc(S(=O)(=O)N2CCOCC2)cc1	none (no result: Diaphorase inh, G6PDH counter, HKDC1 inh)
Cc1ccccc1OCCC(=O)OCC(=O)NNC(=O)c1cccs1	none (no result: Diaphorase inh, G6PDH counter)
Cc1ccc(Nc2c(-c3ccc(C)o3)nc3cnccn23)cc1	PfGluPho inh 69
Cc1ccc2[nH]c(=O)c(C(c3nnnn3CC3CCCO3)N3CCCc4ccccc43)cc2c1 (centres undefined)	Diaphorase inh 80
CC(C)COc1cccc(C(=O)NC(=S)NCc2cccnc2)c1	Diaphorase inh 50.8
